In PMC3166240 (Cancer research, 2010):

Tests used:
[1] = target: T1, α4β1 integrin (Homo sapiens, UniProt P05556+P13612); assay: cell adhesion competitive inhibition assay; format: cell-based
Method in brief: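 Wells were coated with neutravidin, then loaded with biotinylated CS-1 to immobilize the ligand, and blocked with BSA. Molt-4 cells (human T-cell leukemia, α4β1-bearing) were incubated in the wells with test compound. Wells were washed, formalin-fixed and crystal violet-stained, and absorbance was read at 570 nm. Percent inhibition came from concentration-dependent curves.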

[2] = tested on: Raji cells (human B-cell lymphoma) xenograft tumors; assay: animal biodistribution study for 7 in Raji xenograft mice; format: in vivo, BALB/c nu/nu mice; conditions: i.v.
Method in brief: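 Eleven female BALB/c nu/nu mice, 5–6 weeks old, were xenografted s.c. in the abdomen with 5 × 10⁶ Raji cells. Tumors were measured after three weeks. The ¹²⁵I-labeled test compound (4–6 μCi; 5 μg, 6 nmol) in normal saline was given i.v. via the tail vein. Mice were killed at 4, 24 and 48 h. Tissues were weighed and γ-counted (%ID/g). Mice were grouped afterwards by slow or fast blood clearance.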

[3] = target: T1, α4β1 integrin; assay: in vitro binding studies of radioiodinated 8; conditions: 125I-labelled

T1 sequence (P13612 34-1032): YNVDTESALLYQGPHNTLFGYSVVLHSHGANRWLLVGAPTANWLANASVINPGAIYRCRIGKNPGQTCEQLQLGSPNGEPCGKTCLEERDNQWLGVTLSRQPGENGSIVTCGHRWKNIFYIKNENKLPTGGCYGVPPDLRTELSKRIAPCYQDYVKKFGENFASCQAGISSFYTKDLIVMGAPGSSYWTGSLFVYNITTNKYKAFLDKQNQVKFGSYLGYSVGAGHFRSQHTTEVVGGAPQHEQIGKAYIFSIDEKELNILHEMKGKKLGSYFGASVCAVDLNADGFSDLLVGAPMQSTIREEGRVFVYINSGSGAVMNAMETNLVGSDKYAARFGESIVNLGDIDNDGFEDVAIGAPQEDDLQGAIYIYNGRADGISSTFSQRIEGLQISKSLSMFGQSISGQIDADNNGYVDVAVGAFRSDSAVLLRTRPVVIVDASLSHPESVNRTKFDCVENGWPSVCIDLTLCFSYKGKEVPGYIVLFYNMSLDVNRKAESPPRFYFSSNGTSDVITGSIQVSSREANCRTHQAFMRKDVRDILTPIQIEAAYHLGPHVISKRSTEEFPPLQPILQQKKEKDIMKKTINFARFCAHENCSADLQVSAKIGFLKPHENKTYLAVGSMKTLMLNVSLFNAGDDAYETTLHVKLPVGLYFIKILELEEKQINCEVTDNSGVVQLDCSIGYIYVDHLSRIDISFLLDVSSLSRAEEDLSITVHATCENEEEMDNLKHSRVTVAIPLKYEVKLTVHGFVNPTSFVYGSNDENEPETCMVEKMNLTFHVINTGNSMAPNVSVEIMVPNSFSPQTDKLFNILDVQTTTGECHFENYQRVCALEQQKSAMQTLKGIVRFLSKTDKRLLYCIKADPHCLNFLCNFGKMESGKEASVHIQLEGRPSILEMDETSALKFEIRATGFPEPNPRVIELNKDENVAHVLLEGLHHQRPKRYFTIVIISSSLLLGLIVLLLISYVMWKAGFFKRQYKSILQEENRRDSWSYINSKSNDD
T1 sequence (P05556 21-798): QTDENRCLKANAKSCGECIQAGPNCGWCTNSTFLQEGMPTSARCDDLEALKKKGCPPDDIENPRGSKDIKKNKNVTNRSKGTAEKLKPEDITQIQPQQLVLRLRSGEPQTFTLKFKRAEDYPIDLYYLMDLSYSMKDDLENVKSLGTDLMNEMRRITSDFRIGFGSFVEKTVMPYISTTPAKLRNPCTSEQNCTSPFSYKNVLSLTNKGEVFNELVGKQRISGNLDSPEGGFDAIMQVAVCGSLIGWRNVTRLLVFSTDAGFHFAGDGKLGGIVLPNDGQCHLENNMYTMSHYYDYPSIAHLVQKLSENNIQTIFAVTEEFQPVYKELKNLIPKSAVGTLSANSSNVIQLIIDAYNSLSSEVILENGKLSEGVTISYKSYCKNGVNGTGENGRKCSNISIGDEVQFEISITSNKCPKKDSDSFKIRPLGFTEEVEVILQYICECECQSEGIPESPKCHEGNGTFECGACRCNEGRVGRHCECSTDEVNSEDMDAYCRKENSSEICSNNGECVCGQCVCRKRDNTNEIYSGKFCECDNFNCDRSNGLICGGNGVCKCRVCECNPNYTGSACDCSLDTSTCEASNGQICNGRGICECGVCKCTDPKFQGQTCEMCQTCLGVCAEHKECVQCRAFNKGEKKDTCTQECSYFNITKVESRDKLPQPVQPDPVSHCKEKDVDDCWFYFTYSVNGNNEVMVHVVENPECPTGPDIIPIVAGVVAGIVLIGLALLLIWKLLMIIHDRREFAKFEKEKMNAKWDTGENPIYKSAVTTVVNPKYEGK

## NC(=O)C1(NC(=O)[C@H](CCCC(=O)O)NC(=O)[C@H](CCCCNC(=O)/C=C/c2cccnc2)NC(=O)c2ccc(Nc3nc4cc(Br)ccc4[nH]3)cc2)CCCCC1 [compound 5, (S)-5-[(S)-2-{4-(5-Bromo-1H-benzo[d]imidazol-2-ylamino}benzamido]-6-[(E)-3-(pyridin-3-yl)-acrylamido}hexanamido]-6-(1-carbamoylcyclohexylamino)-6-oxo-hexanoic Acid]
[1]; compared with previous leads
  fold less potent than previous leads: 2 fold

## NC(=O)C1(NC(=O)[C@H](CCC(=O)O)NC(=O)[C@H](CCCCNC(=O)/C=C/c2cccnc2)NC(=O)c2ccc(Nc3nc4cc([125I])ccc4[nH]3)cc2)CCCCC1 [compound 7, [^125I]-(S)-6-(1-Carbamoylcyclohexylamino)-5-[(S)-2-{4-(5-iodo-1H-benzo[d]imidazol-2-ylamino)-benzamido]-6-[(E)-3-(pyridin-3-yl)acrylamido}hexanamido]-6-oxo-hexanoic Acid]
[2]; fast blood clearance mice (3 at 24 h, 2 at 48 h)
  major dose accumulated in liver, spleen and marrow: 25 % ID/g
[2]; fast blood clearance mice
  tumor uptake: less than 1.5 % ID/g
[2]; slow blood clearance mice (2 at 24 h, 1 at 48 h)
  still circulating in the blood: approximately 15%
[2]; slow blood clearance mice, 48 h
  liver, spleen and marrow uptakes: less than 8 % ID/g
[2]; slow blood clearance mice
  tumor uptake: greater than 6 % ID/g
[1]; compared with 5
  reduced in vitro affinity for α4β1 integrin compared to the bromo analogue 5: nearly ten-fold

## NC(=O)[C@H](Cc1ccc(O)c([125I])c1)C(=O)NC(=O)C1(NC(=O)[C@H](CCC(=O)O)NC(=O)[C@H](CCCCNC(=O)/C=C/c2cccnc2)NC(=O)c2ccc(Nc3nc4cc(Br)ccc4[nH]3)cc2)CCCCC1 [compound 8, [^125I]-(S)-6-[1-{(S)-3-Amino-2-(4-hydroxy-3-iodobenzyl)-3-oxopropanoyl-carbamoyl}cyclohexylamino]-5-[(S)-2-{4-(5-bromo-1H-benzo[d]imidazol-2-ylamino)benzamido]-6-[(E)-3-(pyridin-3-yl)-acrylamido}hexanamido]-6-oxohexanoic Acid]
[3]
  in vitro binding: < 4%

## (S)-6-(1-Carbamoylcyclohexylamino)-5-[(S)-2-{4-(5-iodo-1H-benzo[d]imidazol-2-ylamino)benz-amido]-6-[(E)-3-(pyridin-3-yl)acrylamido}hexanamido]-6-oxohexanoic Acid [compound 6]
[1]; compared with 3, 4, 5
  fold less potent than the fluoro (3), chloro (4), and bromo (5) analogues: approximately 10 fold
[1]; compared with 15a, 15b
  fold more potent than the unsubstituted (15a) and methyl analogues (15b): 100 fold
